In the M2OR odorant receptor database:
Numbering of substitutions follows the chain as printed.

Key:
Conditions in all cases: stereoisomer not certain
O5AP2 A105T = tested on: T1, O5AP2 A105T
T1 sequence (whole entry): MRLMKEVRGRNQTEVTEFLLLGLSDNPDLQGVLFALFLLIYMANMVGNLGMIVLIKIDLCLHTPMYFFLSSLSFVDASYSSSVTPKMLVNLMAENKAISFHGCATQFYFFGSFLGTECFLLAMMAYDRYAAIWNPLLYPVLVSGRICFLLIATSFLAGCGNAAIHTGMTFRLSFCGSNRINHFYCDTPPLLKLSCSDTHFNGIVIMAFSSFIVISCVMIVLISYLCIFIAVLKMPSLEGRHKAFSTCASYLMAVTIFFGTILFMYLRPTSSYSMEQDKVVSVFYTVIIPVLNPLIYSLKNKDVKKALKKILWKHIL
In short: (§1)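 Each receptor–molecule pair is labelled responsive or non-responsive (inactive) according to whether the original authors judged the measured signal statistically different from baseline. The data were taken from the main text and supplementary material of published papers and checked for typos and inconsistencies. Assay methods differed by source, with transient luciferase assays in mammalian cell lines being common.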

O5AU1 = tested on: T2, O5AU1
T2 sequence (whole entry): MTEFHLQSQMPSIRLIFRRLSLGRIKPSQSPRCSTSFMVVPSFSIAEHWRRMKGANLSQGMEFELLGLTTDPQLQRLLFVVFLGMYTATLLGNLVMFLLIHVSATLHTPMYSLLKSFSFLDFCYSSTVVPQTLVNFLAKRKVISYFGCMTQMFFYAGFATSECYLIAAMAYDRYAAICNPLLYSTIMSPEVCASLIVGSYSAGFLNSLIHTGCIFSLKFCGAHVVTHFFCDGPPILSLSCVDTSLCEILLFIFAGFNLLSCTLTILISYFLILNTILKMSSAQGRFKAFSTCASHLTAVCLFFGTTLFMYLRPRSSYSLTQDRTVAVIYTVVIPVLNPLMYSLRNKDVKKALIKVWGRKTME
In short: as §1

O5H14 = tested on: T3, O5H14
T3 sequence (whole entry): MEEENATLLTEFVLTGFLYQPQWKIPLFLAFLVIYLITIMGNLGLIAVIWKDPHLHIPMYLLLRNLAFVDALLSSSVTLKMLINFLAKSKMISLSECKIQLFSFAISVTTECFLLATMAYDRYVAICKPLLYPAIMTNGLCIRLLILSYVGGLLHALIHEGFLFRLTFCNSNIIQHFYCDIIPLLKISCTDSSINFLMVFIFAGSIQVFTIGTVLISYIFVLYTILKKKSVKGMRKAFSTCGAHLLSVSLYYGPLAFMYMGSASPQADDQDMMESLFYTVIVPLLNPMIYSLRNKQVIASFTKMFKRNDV
In short: as §1

O5H15 V108I S148T T167S = tested on: T4, O5H15 V108I S148T T167S
T4 sequence (whole entry): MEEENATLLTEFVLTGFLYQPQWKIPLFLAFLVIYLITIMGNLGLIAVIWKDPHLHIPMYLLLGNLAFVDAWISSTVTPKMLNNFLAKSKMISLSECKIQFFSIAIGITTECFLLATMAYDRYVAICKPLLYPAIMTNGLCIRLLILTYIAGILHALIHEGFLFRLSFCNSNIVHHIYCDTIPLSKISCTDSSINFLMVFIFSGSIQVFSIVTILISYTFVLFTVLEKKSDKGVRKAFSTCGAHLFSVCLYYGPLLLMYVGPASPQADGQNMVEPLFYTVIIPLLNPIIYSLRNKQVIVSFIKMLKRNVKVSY
In short: as §1

O6C65 T222A = tested on: T5, O6C65 T222A
T5 sequence (whole entry): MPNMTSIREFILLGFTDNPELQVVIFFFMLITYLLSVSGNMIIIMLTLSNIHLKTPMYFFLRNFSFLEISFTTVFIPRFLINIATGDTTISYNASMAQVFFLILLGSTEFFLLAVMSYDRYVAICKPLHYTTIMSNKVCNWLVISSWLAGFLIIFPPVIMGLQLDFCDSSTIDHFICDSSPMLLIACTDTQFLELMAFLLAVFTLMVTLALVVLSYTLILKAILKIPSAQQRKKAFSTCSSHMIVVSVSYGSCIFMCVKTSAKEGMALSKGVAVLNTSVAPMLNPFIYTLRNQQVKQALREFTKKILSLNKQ
In short: as §1

O6C70 L181P = tested on: T6, O6C70 L181P
T6 sequence (whole entry): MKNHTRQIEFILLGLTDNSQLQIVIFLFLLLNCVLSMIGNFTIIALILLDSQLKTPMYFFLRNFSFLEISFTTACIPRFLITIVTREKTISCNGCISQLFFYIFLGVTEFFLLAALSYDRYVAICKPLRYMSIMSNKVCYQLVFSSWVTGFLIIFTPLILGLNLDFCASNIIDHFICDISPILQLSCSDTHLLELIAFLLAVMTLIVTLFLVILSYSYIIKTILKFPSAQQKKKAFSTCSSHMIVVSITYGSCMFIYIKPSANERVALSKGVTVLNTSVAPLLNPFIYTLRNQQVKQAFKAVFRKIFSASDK
In short: as §1

O7E24 S193F P242S = tested on: T7, O7E24 S193F P242S
T7 sequence (whole entry): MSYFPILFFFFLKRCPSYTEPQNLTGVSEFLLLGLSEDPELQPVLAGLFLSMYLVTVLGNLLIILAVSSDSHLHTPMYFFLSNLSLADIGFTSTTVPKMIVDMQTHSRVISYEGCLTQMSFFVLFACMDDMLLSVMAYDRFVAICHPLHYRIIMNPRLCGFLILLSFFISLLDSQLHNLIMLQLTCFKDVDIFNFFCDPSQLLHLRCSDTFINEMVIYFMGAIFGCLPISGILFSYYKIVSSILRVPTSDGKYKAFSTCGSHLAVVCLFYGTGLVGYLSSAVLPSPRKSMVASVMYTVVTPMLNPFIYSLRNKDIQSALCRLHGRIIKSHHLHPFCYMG
In short: as §1

O7E24 = tested on: T8, O7E24
T8 sequence (whole entry): T7 sequence (whole entry) with F193S
In short: as §1

OR10A2 (Homo sapiens) = molecular target: T9, OR10A2 (Homo sapiens) (UniProt Q9H208)
T9 sequence (whole entry): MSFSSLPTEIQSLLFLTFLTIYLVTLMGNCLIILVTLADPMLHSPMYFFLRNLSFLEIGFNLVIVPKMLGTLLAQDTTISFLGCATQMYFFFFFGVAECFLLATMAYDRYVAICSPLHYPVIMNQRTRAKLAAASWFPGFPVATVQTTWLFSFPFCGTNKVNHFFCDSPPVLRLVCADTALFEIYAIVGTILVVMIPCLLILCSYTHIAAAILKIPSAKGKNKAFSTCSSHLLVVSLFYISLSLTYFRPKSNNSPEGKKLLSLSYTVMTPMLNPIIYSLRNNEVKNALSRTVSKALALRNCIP
In short: as §1

OR10A3 (Homo sapiens) = molecular target: T10, OR10A3 (Homo sapiens) (UniProt P58181)
T10 sequence (whole entry): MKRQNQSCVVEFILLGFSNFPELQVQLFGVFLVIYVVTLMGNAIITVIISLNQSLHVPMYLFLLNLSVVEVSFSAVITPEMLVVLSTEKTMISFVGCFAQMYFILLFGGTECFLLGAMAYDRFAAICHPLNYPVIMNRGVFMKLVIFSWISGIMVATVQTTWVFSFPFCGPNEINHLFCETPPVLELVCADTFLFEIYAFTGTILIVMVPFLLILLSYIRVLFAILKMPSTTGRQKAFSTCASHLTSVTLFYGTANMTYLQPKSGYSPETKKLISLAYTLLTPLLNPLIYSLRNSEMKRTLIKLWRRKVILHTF
In short: as §1

OR10A4 (Homo sapiens) = molecular target: T11, OR10A4 (Homo sapiens) (UniProt Q9H209)
T11 sequence (whole entry): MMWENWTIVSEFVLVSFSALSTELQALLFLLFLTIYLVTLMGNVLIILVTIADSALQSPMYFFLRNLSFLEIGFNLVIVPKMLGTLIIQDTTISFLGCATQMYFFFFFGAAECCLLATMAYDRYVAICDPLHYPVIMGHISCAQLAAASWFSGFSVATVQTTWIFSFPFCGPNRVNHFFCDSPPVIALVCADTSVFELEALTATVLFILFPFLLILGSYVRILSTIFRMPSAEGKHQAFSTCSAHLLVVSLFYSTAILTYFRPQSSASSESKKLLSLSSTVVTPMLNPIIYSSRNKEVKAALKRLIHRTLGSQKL
In short: as §1

OR10A5 (Homo sapiens) = molecular target: T12, OR10A5 (Homo sapiens) (UniProt Q9H207)
T12 sequence (whole entry): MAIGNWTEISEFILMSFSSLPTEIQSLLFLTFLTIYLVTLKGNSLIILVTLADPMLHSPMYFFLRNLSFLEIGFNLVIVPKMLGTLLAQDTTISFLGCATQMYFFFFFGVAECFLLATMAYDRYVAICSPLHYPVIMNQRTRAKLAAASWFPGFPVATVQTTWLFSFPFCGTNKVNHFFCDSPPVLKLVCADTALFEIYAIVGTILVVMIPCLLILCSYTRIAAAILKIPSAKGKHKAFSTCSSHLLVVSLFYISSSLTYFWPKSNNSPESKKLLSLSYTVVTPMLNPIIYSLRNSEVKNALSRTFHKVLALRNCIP
In short: as §1

OR10A6 (Homo sapiens) = molecular target: T13, OR10A6 (Homo sapiens) (UniProt Q8NH74)
T13 sequence (whole entry): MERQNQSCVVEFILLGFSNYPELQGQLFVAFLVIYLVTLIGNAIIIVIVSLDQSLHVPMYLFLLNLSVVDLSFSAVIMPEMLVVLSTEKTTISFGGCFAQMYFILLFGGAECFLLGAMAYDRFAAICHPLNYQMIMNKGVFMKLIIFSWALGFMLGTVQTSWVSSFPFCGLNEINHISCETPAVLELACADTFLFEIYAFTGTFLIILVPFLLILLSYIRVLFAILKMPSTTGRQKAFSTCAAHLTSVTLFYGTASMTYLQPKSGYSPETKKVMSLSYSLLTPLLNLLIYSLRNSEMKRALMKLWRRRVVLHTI
In short: as §1

OR10A7 (Homo sapiens) = molecular target: T14, OR10A7 (Homo sapiens) (UniProt Q8NGE5)
T14 sequence (whole entry): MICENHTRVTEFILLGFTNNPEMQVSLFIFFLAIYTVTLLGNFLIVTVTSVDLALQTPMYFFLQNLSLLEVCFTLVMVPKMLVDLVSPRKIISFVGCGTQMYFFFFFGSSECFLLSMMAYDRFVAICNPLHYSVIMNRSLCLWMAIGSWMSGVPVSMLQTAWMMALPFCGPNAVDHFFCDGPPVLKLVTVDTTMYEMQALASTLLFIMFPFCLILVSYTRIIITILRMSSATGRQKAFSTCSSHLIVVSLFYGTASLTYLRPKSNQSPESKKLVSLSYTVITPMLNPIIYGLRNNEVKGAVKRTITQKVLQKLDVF
In short: as §1

OR10AD1 (Homo sapiens) = molecular target: T15, OR10AD1 (Homo sapiens) (UniProt Q8NGE0)
T15 sequence (whole entry): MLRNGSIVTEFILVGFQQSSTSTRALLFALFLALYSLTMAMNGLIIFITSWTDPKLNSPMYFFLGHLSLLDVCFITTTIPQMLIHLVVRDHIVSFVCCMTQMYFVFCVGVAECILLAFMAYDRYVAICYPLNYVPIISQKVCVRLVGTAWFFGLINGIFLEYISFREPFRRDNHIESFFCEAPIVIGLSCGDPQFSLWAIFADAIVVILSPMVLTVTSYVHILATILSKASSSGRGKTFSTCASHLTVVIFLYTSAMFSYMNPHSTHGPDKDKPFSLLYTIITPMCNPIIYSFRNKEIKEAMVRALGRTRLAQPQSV
In short: as §1

OR10AG1 (Homo sapiens) = molecular target: T16, OR10AG1 (Homo sapiens) (UniProt Q8NH19)
T16 sequence (whole entry): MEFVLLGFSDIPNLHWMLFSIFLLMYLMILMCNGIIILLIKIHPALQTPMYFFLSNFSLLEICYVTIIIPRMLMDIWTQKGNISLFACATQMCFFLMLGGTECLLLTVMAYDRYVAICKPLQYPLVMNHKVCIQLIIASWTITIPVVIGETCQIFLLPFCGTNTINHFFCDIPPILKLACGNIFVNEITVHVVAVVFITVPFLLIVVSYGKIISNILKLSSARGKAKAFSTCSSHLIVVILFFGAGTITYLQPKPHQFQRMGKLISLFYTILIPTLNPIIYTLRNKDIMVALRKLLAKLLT
In short: as §1

OR10C1 (Homo sapiens) = molecular target: T17, OR10C1 (Homo sapiens) (UniProt Q96KK4)
T17 sequence (whole entry): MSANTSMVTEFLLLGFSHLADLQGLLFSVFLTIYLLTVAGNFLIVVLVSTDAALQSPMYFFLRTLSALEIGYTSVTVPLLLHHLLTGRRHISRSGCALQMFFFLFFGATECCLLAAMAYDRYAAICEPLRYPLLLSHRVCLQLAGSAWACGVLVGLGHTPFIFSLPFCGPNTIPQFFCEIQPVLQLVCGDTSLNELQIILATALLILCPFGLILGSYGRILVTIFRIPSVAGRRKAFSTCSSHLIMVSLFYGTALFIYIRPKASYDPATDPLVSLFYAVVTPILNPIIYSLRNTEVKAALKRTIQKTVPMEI
In short: as §1

OR10D3 (Homo sapiens) = molecular target: T18, OR10D3 (Homo sapiens) (UniProt Q8NH80)
T18 sequence (whole entry): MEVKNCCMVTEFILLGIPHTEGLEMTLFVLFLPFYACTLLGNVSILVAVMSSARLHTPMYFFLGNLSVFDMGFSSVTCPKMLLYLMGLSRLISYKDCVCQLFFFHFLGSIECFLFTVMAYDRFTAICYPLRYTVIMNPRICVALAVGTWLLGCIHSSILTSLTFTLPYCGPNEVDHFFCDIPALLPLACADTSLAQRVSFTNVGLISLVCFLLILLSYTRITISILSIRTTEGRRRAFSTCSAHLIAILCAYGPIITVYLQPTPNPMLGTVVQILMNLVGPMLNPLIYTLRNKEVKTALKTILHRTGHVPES
In short: as §1

Measured: odorant receptor agonist call;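 also: active if original authors judged signal statistically different from baseline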

CC1=C(O)C(=O)C(C)O1 (stereo unspecified)
inactive: all assays above

Cc1cnc(C)c(C)n1
inactive: all assays above
